How the values were obtained:
[1] = folding enthalpy; higher = less favourable; fluorescence melt of hairpins on a sequencing array, two-state fit; conditions: sodium 0.088 M
Outline: (§1)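 Library hairpins on a sequenced MiSeq flow cell carried annealed Cy3 and quencher oligos, and their Cy3 fluorescence was imaged in 50 mM Na-HEPES pH 8.0 with 25 mM NaCl, in 2.5 °C steps up to 60 °C. Signals were normalised to Cy3 before quenching and to control constructs. Melting temperature and folding enthalpy were obtained from bootstrapped two-state fits, combined by inverse-variance weighting across four replicates, and the fitted temperatures were then raised by 9.35 °C to match UV melts.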

[2] = melting temperature; fluorescence melt of hairpins on a sequencing array, two-state fit, raised by 9.35 °C to match UV melts; conditions: sodium 0.088 M
Outline: as §1

Sequence	folding enthalpy [1]	Tm [2]
GTCCATGCGAAAGCAGAC (((..(((....))))))	-12.9 kcal/mol	35.3 °C
GTCCATGGAAACATAGAC (((.(((....))).)))	-17.3 kcal/mol	30.1 °C
GTCCCACGAAAGTGGAC (((.(((....))))))	-13.1 kcal/mol	49.9 °C
GTCCCCGAAAGGGCGGAC ((((((....)))..)))	-15.4 kcal/mol	42.8 °C
GTCCCCGAAAGGGGGAC ((((((....))).)))	-17.1 kcal/mol	68.5 °C
GTCCCCGAAAGGGTGAC ((((((....))).)))	-22.6 kcal/mol	53.3 °C
GTCCCCGGAAACGAGGAC ((((.((....)).))))	-32.1 kcal/mol	48 °C
GTCCCCGGAAACGGAGAC (((.(((....))).)))	-28 kcal/mol	47.7 °C
GTCCCGGGAAACCGGAAC ((.((((....)))).))	-14.9 kcal/mol	44.4 °C
GTCCCTACGAAAGTAGAC (((..(((....))))))	-9.91 kcal/mol	25.9 °C
GTCCCTCGAAAGAGTGAC (((.(((....))).)))	-31.9 kcal/mol	45.3 °C
GTCCCTGCGAAAGCAGAC (((..(((....))))))	-7.38 kcal/mol	32.2 °C
GTCCCTGGAAACAAGGAC ((((.((....)).))))	-20 kcal/mol	34.7 °C
GTCCCTGGAAACGGGGAC (((((.(....).)))))	-49 kcal/mol	56.4 °C
GTCCGACCGAAAGGTGAC (((..(((....))))))	-16.6 kcal/mol	36.6 °C
GTCCGACGAAAGTCAGAC (((.(((....))).)))	-23.5 kcal/mol	50 °C
GTCCGAGGAAACTCAGAC (((.(((....))).)))	-21.4 kcal/mol	35.9 °C
GTCCGAGGAAACTTGGAC ((((.((....)).))))	-29.9 kcal/mol	51 °C
GTCCGCACGAAAGTGGAC (((..(((....))))))	-19.6 kcal/mol	47.1 °C
GTCCGCCCGAAAGGGGAC (((..(((....))))))	-18.7 kcal/mol	47.3 °C
GTCCGCCGAAAGGCCGAC (((.(((....))).)))	-20.5 kcal/mol	49.2 °C
GTCCGCGAAAGCGAAGAC ((((((....)))..)))	-17.4 kcal/mol	45.4 °C
GTCCGCGAAAGCGGCGAC ((((((....)))..)))	-10.7 kcal/mol	67 °C

Sequence	folding enthalpy [1]	Tm [2]
GTCCGCGAAAGCGGGAC ((((((....))).)))	-12.4 kcal/mol	63.5 °C
GTCCGCGAAAGCGTGAC ((((((....))).)))	-19.8 kcal/mol	58 °C
GTCCGGAAACGGAC (((((....)))))	-28.2 kcal/mol	67.4 °C
GTCCGGCGAAAGCCGAC (((.(((....))))))	-9.75 kcal/mol	49.1 °C
GTCCGTCGAAAGACGAC (((.(((....))))))	-13.4 kcal/mol	50.6 °C
GTCCTCGAAAGAGGCGAC ((((((....)))..)))	-17 kcal/mol	50.9 °C
GTCCTCGAAAGAGGGGAC ((((((....)))..)))	-11.6 kcal/mol	43.6 °C
GTCCTCGGAAACAAGGAC (((((.(....).)))))	-25.8 kcal/mol	39.3 °C
GTCCTCGGAAACGAAGAC (((.(((....))).)))	-26 kcal/mol	38 °C
GTCCTCGGAAACGGGGAC ((((.((....)).))))	-45.3 kcal/mol	55.7 °C
GTCCTGGGAAACCAGGAC (((((((....)))))))	-36 kcal/mol	66.7 °C
GTCCTGGGAAACCGGGAC ((((.((....)).))))	-39.2 kcal/mol	55.7 °C
GTCCTGTCGAAAGACGAC (((..(((....))))))	-11.2 kcal/mol	34.1 °C
GTCCTTCCGAAAGGAGAC (((..(((....))))))	-11.4 kcal/mol	28.1 °C
GTCCTTCGAAAGAACGAC (((.(((....))).)))	-23.3 kcal/mol	33.5 °C
GTCCTTGCGAAAGCAGAC (((..(((....))))))	-12.3 kcal/mol	32.3 °C
GTCGAAGGAAACTCCGAC ((((.((....)).))))	-27.6 kcal/mol	42.1 °C
GTCGACCGAAAGGTGGAC (((.(((....))).)))	-42.1 kcal/mol	56.1 °C
GTCGACCGAAAGGTTGAC (((.(((....))).)))	-34.8 kcal/mol	62.2 °C
GTCGACGAAAGTCCCGAC ((((((....)))..)))	-16.1 kcal/mol	34 °C
GTCGACGAAAGTCTCGAC ((((((....)))..)))	-18.3 kcal/mol	41.8 °C
GTCGACGAAAGTCTGAC ((((((....))).)))	-21.8 kcal/mol	49.5 °C
GTCGACGAAAGTCTTGAC ((((((....)))..)))	-15.4 kcal/mol	36.2 °C

Sequence	folding enthalpy [1]	Tm [2]
GTCGACGGAAACACCGAC ((((..(....)..))))	-24.8 kcal/mol	31.6 °C
GTCGACGGAAACATCGAC (((((.(....).)))))	-39.8 kcal/mol	46.3 °C
GTCGACGGAAACGTTGGC (.(.(((....))).).)	-24.6 kcal/mol	46.2 °C
GTCGATCGAAAGATAGAC (((.(((....))).)))	-42.7 kcal/mol	50.4 °C
GTCGATGAAAATCGAC ((((((....))))))	-39.4 kcal/mol	61.3 °C
GTCGATGGAAACATCGAC (((((((....)))))))	-44.8 kcal/mol	67.3 °C
GTCGATGGAAACATCGGC (.(((((....))))).)	-42.2 kcal/mol	56.1 °C
GTCGATGGAAACATTGGC (.(.(((....))).).)	-29.2 kcal/mol	35.1 °C
GTCGATGGAAACGTCGAC (((((.(....).)))))	-37.6 kcal/mol	54.8 °C
GTCGCACGAAAGTGGGAC (((.(((....))).)))	-38.5 kcal/mol	67.4 °C
GTCGCACGAAAGTGTGAC (((.(((....))).)))	-42.4 kcal/mol	67.4 °C
GTCGCCGAAAGGCGAGAC ((((((....)))..)))	-7.32 kcal/mol	51.8 °C
GTCGCCGAAAGGCTCGAC ((((((....)))..)))	-13.2 kcal/mol	39.1 °C
GTCGCGGGAAACCGTGGC (.(.(((....))).).)	-28.5 kcal/mol	50.3 °C
GTCGCTTCGAAAGAAGAC (((..(((....))))))	-9.98 kcal/mol	33.9 °C
GTCGGACGAAAGTCGAC (((.(((....))))))	-28 kcal/mol	56.9 °C
GTCGGAGGAAACTCTGAC (((.(((....))).)))	-45.4 kcal/mol	50 °C
GTCGGATCGAAAGATGAC (((..(((....))))))	-16.7 kcal/mol	31.7 °C
GTCGGCGAAAGCCCTGAC ((((((....)))..)))	-10.4 kcal/mol	35.6 °C
GTCGGCGAAAGCCGAGAC ((((((....)))..)))	-7.78 kcal/mol	55.6 °C
GTCGGCGAAAGCCTGGAC ((((((....)))..)))	-15.2 kcal/mol	45 °C
GTCGGCTCGAAAGAGGAC (((..(((....))))))	-16 kcal/mol	32.2 °C

Reference: the array DNA melting data of Ke et al. (doi:10.1101/2024.01.08.574731)
